Values after ≈ are worked out from the molar mass of the structure shown. Values joined by “and” are separate entries in the source; they are usually repeats but may differ in a detail not shown here. Identical values can stand only once.
Tests used:
[1] = system: normal T-lymphocytes (peripheral blood mononuclear cells: PBMC); conditions: PBMC vs Jurkat; ref [34]; cited from earlier work
[2] = system: Jurkat-shBak cells (Bax/Bak-deficient Jurkat cells); conditions: 25 μM; ref [33]; cited from earlier work
[3] = system: Jurkat control (CN) cells; conditions: 25 μM; ref [33]; cited from earlier work
[4] = ref [34], cited from earlier work
[5] = Solubility; assay type: physicochemical
[6] = Stability in solution by 31P{1H} NMR; assay type: physicochemical; conditions: for half-life in d6-DMSO:D2O mixture: d6-DMSO:D2O (1:1 / 50:50)
[7] = system: plasmid (pBR322) DNA; assay: Electrophoresis mobility shift assay with plasmid DNA; assay type: binding; conditions: metal/DNA ratios 0.25, 0.5, 1.0; 37 °C, 20 h
How it was run: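 pBR322 plasmid DNA (20 μg/mL) in 5 mM Tris/HCl, 50 mM NaClO4, pH 7.39 was incubated with test compound at compound:DNA molar ratios of […] for 20 h at 37 °C in the dark. Free DNA and cisplatin-DNA adduct served as controls. Samples were run on 1% agarose in TAE for 1.5 h at 80 V, then stained 30 min with GelRed.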

## N.N.[Cl][Pt][Cl] [Cisplatin, cisplatin]
[1]
  times less toxic to PBMC than to Jurkat cell lines: 70 times
[2]
  death of Jurkat-shBak cells: less than 8%
[3]
  death of Jurkat control (CN) cells: around 60%

## O=C(N=P12CN3CN(CN(C3)C1)C2)c1ccccn1 [TPA=N-C(O)-2-NC5H4]
[4]; D2O
  time to 50% decomposition in D2O: 12 h
[4]; d6-DMSO:D2O (1:1)
  half-life in d6-DMSO:D2O (1:1): 48 h

## O=C(N=P12CN3CN(CN(C3)C1)C2)c1ccccc1Br [compound 1, TPA=N-C(O)-2BrC6H4]
[5]
  Solubility (H2O): 28 mM (≈ 9940 µg/mL)
  solubility in H2O: 10000 µg/mL (≈ 28.2 mM)
[6]; D2O
  half-life in D2O: 48 h
[6]; DMSO
  stability in DMSO solution: over two weeks
[6]
  half-life in d6-DMSO:D2O mixture: 336 h
[7]
  change in electrophoretic mobility of pBR322 forms (CCC Form I, OC Form II): does not cause any shift for either form

## [Pd{C6H4(C(O)N=TPA-kC,N)-2}{C12H6N2(C6H4SO3Na)2}] [compound 5]
[5]
  Solubility (H2O): 1.0 mM and 0.90 mg/mL
[6]; 24 h
  stability under biological testing conditions: stable
[6]; d6-DMSO
  stable in d6-DMSO solution over: over 2 days
[6]
  half-life in d6-DMSO:D2O mixture: above 4 days

From article PMC3466594 (Organometallics, 2012)
